The values below come from ChEMBL document CHEMBL1159036, “Design and synthesis of selective inhibitors of placental alkaline phosphatase” (Bioorg Med Chem, 2010).

Bounds are passed on as bounds.

For assay [1], the target named is T1, Alkaline phosphatase, tissue-nonspecific isozyme (Homo sapiens, UniProt P05186).
T1 sequence (P05186 whole entry): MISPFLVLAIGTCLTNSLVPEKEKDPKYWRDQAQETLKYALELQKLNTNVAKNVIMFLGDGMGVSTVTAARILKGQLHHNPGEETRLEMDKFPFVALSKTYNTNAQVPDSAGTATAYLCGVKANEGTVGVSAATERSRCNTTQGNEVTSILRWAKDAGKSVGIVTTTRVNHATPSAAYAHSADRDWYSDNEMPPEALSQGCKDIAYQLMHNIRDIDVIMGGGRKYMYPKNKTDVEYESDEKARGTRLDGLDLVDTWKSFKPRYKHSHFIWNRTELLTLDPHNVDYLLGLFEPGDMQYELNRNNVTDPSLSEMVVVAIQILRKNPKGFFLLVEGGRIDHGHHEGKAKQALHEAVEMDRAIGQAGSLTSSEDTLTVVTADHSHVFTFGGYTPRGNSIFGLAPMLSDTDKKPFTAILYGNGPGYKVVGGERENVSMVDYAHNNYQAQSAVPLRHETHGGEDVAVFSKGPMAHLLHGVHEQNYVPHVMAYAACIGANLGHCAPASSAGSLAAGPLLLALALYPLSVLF
Kind of assay: Inhibition of TNAP by analogous luminescence assay.

Assay [2] in a line: Selectivity ratio of IC50 for TNAP to IC50 for PLAP.
Assay [3] addresses Alkaline phosphatase, germ cell type (Homo sapiens, UniProt P10696). Kind of assay: Inhibition of GCAP by analogous luminescence assay. In a few lines: (§1)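 GCAP and PLAP IC50s were measured together in dose-response runs on a separate occasion, using enzyme concentrations that differed from those of the main assays.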
Assay [4] can be described thus: Selectivity ratio of IC50 for IAP to IC50 for PLAP.
The target of assay [5] is Intestinal-type alkaline phosphatase (Homo sapiens, UniProt P09923). Kind of assay: Inhibition of IAP by analogous luminescence assay.
Intestinal-type alkaline phosphatase, sequence (P09923 whole entry): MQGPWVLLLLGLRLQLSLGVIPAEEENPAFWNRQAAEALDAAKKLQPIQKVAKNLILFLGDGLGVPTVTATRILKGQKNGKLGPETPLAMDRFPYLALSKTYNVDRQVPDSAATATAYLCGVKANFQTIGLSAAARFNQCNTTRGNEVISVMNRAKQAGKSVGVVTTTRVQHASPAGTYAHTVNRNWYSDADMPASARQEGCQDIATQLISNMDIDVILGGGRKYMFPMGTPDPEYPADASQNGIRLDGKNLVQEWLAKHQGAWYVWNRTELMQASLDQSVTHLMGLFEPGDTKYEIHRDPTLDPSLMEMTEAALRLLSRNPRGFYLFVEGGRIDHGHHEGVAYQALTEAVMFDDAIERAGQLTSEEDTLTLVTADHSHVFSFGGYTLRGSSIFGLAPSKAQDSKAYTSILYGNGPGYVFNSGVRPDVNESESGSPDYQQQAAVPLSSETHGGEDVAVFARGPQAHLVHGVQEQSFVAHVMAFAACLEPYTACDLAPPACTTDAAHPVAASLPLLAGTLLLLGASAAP
Assay [6] is described as follows: Selectivity ratio of IC50 for GCAP to IC50 for PLAP. A digest of the protocol: as §1

Alkaline phosphatase, germ cell type, sequence (P10696 whole entry): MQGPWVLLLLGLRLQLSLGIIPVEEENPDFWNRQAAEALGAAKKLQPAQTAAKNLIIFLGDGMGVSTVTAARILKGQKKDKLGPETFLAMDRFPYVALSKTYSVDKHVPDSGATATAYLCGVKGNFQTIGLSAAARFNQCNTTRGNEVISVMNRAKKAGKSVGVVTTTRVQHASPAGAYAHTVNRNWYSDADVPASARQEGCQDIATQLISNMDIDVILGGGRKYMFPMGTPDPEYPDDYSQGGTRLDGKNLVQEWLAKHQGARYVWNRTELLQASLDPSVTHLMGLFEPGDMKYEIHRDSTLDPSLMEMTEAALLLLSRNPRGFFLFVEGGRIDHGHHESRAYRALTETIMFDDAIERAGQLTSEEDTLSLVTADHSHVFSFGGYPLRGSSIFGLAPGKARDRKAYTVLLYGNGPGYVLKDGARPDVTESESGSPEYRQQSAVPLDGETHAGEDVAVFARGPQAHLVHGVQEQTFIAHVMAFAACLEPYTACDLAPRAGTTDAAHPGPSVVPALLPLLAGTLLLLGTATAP

The term IC50 denotes the concentration that inhibits the measured activity by half. A lower IC50 goes with higher potency. In assay [1], `CC(C)NCC(=O)c1ccc(O)c(O)c1` returned an IC50 greater than 100 µM. For the molecule `Cc1nc(Br)cn1CC(=O)c1ccc(O)c(O)c1`, in assay [1], the IC50 is 8.7 µM. The Ratio IC50 in assay [2] came to 1.7.

With `O=C(Cn1cnc2ccccc21)c1ccc(O)c(O)c1`, the IC50 was found to be 18 µM in assay [1] and 2.7 µM in assay [3]. On the same counts, the results for `Cc1nccn1CC(=O)c1ccc(O)c(O)c1` are 78.3 µM and 30.5 µM. Molecule `COc1ccc2c(c1OC)C(=O)OC2CC(=O)c1ccc(O)c(O)c1` (configuration not stated) displayed an IC50 in assay [1] of 29.2 µM. Still for that read-out and setting: the result for `COc1ccc(-n2nnnc2SCC(=O)c2ccc(O)c(O)c2)cc1` reads 8 µM. `Cc1cnn(CC(=O)c2ccc(O)c(O)c2)c1` had an IC50 in assay [1] greater than 100 µM. Besides, the Ratio IC50 in assay [4] turned out to be 25. Take `O=C(Cn1ccnc1-c1ccccc1)c1ccc(O)c(O)c1`: the IC50 in assay [1] is greater than 100 µM.

For `Cc1cn(CC(=O)c2ccc(O)c(O)c2)cn1`, the IC50 in assay [1] was determined as 41.1 µM. For the same molecule, the Ratio IC50 in assay [2] came out at 7. In the case of `Cc1cc2ncn(CC(=O)c3ccc(O)c(O)c3)c2cc1C`, the IC50 in assay [1] is greater than 100 µM. In assay [5], `CC(C)C[C@H](N)C(=O)O` [LEUCINE] registered an IC50 greater than 5 µM. With `O=C(Cn1ccnc1)c1ccc(O)c(O)c1`, the IC50 is greater than 100 µM in assay [1] and 1.2 µM in assay [3]. For the same molecule, the Ratio IC50 in assay [4] is 15; in assay [6], 0.6; in assay [2], greater than 32. On to `CCc1nccn1CC(=O)c1ccc(O)c(O)c1`, for which the figures for the IC50 in assay [1], in assay [3] and in assay [5] were greater than 100 µM, 1.7 µM and greater than 100 µM, respectively. In addition, the figures for the Ratio IC50 in assay [4], in assay [6] and in assay [2] were greater than 24, 2.1 and greater than 27, respectively. With `O=C(CNc1nc2ccccc2[nH]1)c1ccc(O)c(O)c1`, the results for the IC50 in assay [1] and in assay [3] were 93.8 µM and 6.2 µM, respectively. Moreover, the Ratio IC50 in assay [6] was 0.7. As to `CC(C)C[C@H](N)C(N)=O` [LEUCINE AMIDE], the IC50 in assay [5] was greater than 5 µM.

For the molecule `N=C(N)NCCCC[C@H](N)C(=O)O`, the IC50 in assay [5] is greater than 5 µM.

As for `c1ccc([C@H]2CN3CCSC3=N2)cc1` [LEVAMISOLE], in assay [5], the IC50 is greater than 5 µM.

As for `O=C(Cn1cnnc1)c1ccc(O)c(O)c1`, the IC50 in assay [1] is greater than 100 µM. `N[C@@H](Cc1c[nH]c2ccccc12)C(=O)O` [TRYPTOPHAN] gave an IC50 in assay [5] greater than 5 µM.

Regarding `Cc1nc2ccccc2n1CC(=O)c1ccc(O)c(O)c1`, the IC50 in assay [1] was 26.3 µM; in assay [3] it was 9.4 µM; in assay [5] it was greater than 100 µM. `Cc1cc(C)nc(SCC(=O)c2ccc(O)c(O)c2)n1` showed an IC50 in assay [3] of 0.6 µM. This lies in the sub-micromolar range.

`O=C(Cn1cnc(Br)c1)c1ccc(O)c(O)c1` returned an IC50 in assay [1] of 47.5 µM. This counts as double-digit micromolar. `N[C@@H](Cc1ccccc1)C(=O)O` [PHENYLALANINE] yielded an IC50 in assay [5] greater than 5 µM. On to `Cn1c(=O)c2[nH]cnc2n(C)c1=O` [THEOPHYLLINE], for which, in assay [5], the IC50 was greater than 5 µM.
